Consider 9 molecules from ChEMBL document CHEMBL4706761, “Design and Implementation of Synthetic RNA Binders for the Inhibition of miR-21 Biogenesis” (ACS Med Chem Lett, 2021).

pIC50, pKd: −log10 of the molar value.

The test system of assay [1] is microRNA 21. As to the kind of experiment: Binding affinity to 5'-FAM/3'-DAB-labeled UGUCGGGUAGCUUAUCAGACUGAUGUUGACUGUUGAAUCUCAUGGCAACACCAGUCGAUGGGCUGUCUGACA pre-miRNA-21 (unknown origin) assessed as pre-miRNA-21-compound complex formation by measuring Gibbs free energy. Type of assay: nucleic-acid assay. The procedure, abridged: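 ΔG°T obtained from the fluorescence binding assay on 5′-FAM-pre-miR-21, run at several temperatures (278–308 K). Enthalpic (ΔH°) and entropic (−TΔS°) contributions are derived from these values.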

Assay [2] concerns the target microRNA 21. As to the kind of experiment: Binding affinity to 5'-FAM/3'-DAB-labeled UGUCGGGUAGCUUAUCAGACUGAUGUUGACUGUUGAAUCUCAUGGCAACACCAGUCGAUGGGCUGUCUGACA pre-miRNA-21 (unknown origin) assessed as dissociation constant incubated for overnight by fluorescence based assay. Type of assay: nucleic-acid assay.
Assay [3] has as its system microRNA 21. The assay is described as follows: Selectivity index, ratio of Kd for 5'-FAM/3'-DAB-labeled UGUCGGGUAGCUUAUCAGACUGAUGUUGACUGUUGAAUCUCAUGGCAACACCAGUCGAUGGGCUGUCUGACA pre-miRNA-21 (unknown origin) in presence of tRNA to Kd for 5'-FAM/3'-DAB-labeled UGUCGGGUAGCUUAUCAGACUGAUGUUGACUGUUGAAUCUCAUGGCAACACCAGUCGAUGGGCUGUCUGACA pre-miRNA-21 (unknown origin). Type of assay: nucleic-acid assay.

In assay [4] the target is microRNA 21. As to the kind of experiment: Binding affinity to 5'-FAM/3'-DAB-labeled UGUCGGGUAGCUUAUCAGACUGAUGUUGACUGUUGAAUCUCAUGGCAACACCAGUCGAUGGGCUGUCUGACA pre-miRNA-21 (unknown origin) assessed as dissociation constant incubated for overnight in presence of Saccharomyces cerevisiae tRNA by fluorescence based assay. Type of assay: nucleic-acid assay.
Assay [5] deals with microRNA 21. The assay is described as follows: Selectivity index, ratio of Kd for 5'-FAM/3'-DAB-labeled UGUCGGGUAGCUUAUCAGACUGAUGUUGACUGUUGAAUCUCAUGGCAACACCAGUCGAUGGGCUGUCUGACA pre-miRNA-21 (unknown origin) in presence of double stranded 15-mer 5'-CGTTTTTATTTTTGC-3' DNA to Kd for 5'-FAM/3'-DAB-labeled UGUCGGGUAGCUUAUCAGACUGAUGUUGACUGUUGAAUCUCAUGGCAACACCAGUCGAUGGGCUGUCUGACA pre-miRNA-21 (unknown origin). Type of assay: nucleic-acid assay.

Assay [6] concerns the target microRNA 21. The assay is described as follows: Inhibition of 5'-FAM/3'-DAB-labeled UGUCGGGUAGCUUAUCAGACUGAUGUUGACUGUUGAAUCUCAUGGCAACACCAGUCGAUGGGCUGUCUGACA pre-miRNA-21 (unknown origin) biogenesis incubated for 30 mins in presence of human recombinant dicer by FRET based assay. Type of assay: nucleic-acid assay. The essentials: (§1)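 FRET cleavage assay on a 72-mer pre-miR-21 carrying 5′-fluorescein and 3′-dabcyl. Substrate is processed by recombinant Dicer, E. coli RNase III or MCF7 cell lysate across a range of ligand concentrations. Cleavage raises fluorescence. IC50 from duplicates over three independent experiments.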

The target of assay [7] is microRNA 21. As to the kind of experiment: Binding affinity to 5'-FAM/3'-DAB-labeled UGUCGGGUAGCUUAUCAGACUGAUGUUGACUGUUGAAUCUCAUGGCAACACCAGUCGAUGGGCUGUCUGACA pre-miRNA-21 (unknown origin) assessed as dissociation constant incubated for overnight in presence of double stranded 15-mer 5'-CGTTTTTATTTTTGC-3' DNA by fluorescence based assay. Type of assay: nucleic-acid assay.

In assay [8] the target is microRNA 21. The assay is described as follows: Inhibition of 5'-FAM/3'-DAB-labeled UGUCGGGUAGCUUAUCAGACUGAUGUUGACUGUUGAAUCUCAUGGCAACACCAGUCGAUGGGCUGUCUGACA pre-miRNA-21 (unknown origin) biogenesis preincubated for 30 mins followed by MCF7 cell lysate addition and measured after 1 hr by fluorescence based assay. The procedure, abridged: as §1
Assay [9] has as its target microRNA 21. As to the kind of experiment: Inhibition of 5'-FAM/3'-DAB-labeled UGUCGGGUAGCUUAUCAGACUGAUGUUGACUGUUGAAUCUCAUGGCAACACCAGUCGAUGGGCUGUCUGACA pre-miRNA-21 (unknown origin) biogenesis preincubated for 30 mins followed by Escherichia coli RNase III addition and measured after 1 hr by fluorescence based assay. Type of assay: nucleic-acid assay. The procedure, abridged: as §1

`CC(=O)Nc1nc(-c2cccc(NC(=O)CCC(=O)N[C@@H](Cc3cn(C[C@H]4O[C@@H](O[C@@H]5[C@@H](O)[C@H](N)C[C@H](N)[C@H]5O[C@H]5O[C@H](CN)[C@@H](O)[C@H](O)[C@H]5N)[C@H](O)[C@@H]4O[C@H]4O[C@@H](CN)[C@@H](O)[C@H](O)[C@H]4N)nn3)C(=O)N[C@@H](Cc3c[nH]cn3)C(N)=O)c2)cs1`: the deltaG in the assay with microRNA 21 [1] is -9.92 kcal/mol. The pKd was 7.30 on microRNA 21 [2], 7.30 at microRNA 21 [4] and 7.09 on microRNA 21 [7]. In addition, the figures for the Ratio with microRNA 21 [3] and in the assay with microRNA 21 [5] were 1 and 1.6, respectively. Besides, the pIC50 on microRNA 21 [6] is more than 5.30.
Take `Cc1ccc(C(=O)Nc2nc(-c3cccc(NC(=O)CCC(=O)N[C@@H](Cc4cn(C[C@H]5O[C@@H](O[C@@H]6[C@@H](O)[C@H](N)C[C@H](N)[C@H]6O[C@H]6O[C@H](CN)[C@@H](O)[C@H](O)[C@H]6N)[C@H](O)[C@@H]5O[C@H]5O[C@@H](CN)[C@@H](O)[C@H](O)[C@H]5N)nn4)C(=O)N[C@@H](C)C(N)=O)c3)cs2)cc1`: the pKd at microRNA 21 [2] was 6.89; at microRNA 21 [4] it was 6.77; on microRNA 21 [7] it was 6.58. The Ratio worked out at 1.3 with microRNA 21 [3] and 2 in the assay with microRNA 21 [5]. The pIC50 at microRNA 21 [6] is more than 5.30.
For the molecule `Cc1ccc(C(=O)Nc2nc(-c3cccc(NC(=O)CCC(=O)N[C@@H](Cc4cn(C[C@H]5O[C@@H](O[C@@H]6[C@@H](O)[C@H](N)C[C@H](N)[C@H]6O[C@H]6O[C@H](CN)[C@@H](O)[C@H](O)[C@H]6N)[C@H](O)[C@@H]5O[C@H]5O[C@@H](CN)[C@@H](O)[C@H](O)[C@H]5N)nn4)C(=O)N[C@@H](CCCCN)C(N)=O)c3)cs2)cc1`, the pKd on microRNA 21 [2] was 6.46; at microRNA 21 [4], 6.39; at microRNA 21 [7] it was 6.06. Moreover, the Ratio with microRNA 21 [3] is 1.2; in the assay on microRNA 21 [5], 2.5.
For `NC[C@@H]1O[C@H](O[C@H]2[C@@H](O)[C@H](O[C@@H]3[C@@H](O)[C@H](N)C[C@H](N)[C@H]3O[C@H]3O[C@H](CN)[C@@H](O)[C@H](O)[C@H]3N)O[C@@H]2Cn2cc(CCC(=O)Nc3cccc(-c4csc(NC(=O)[C@@H](N)Cc5c[nH]cn5)n4)c3)nn2)[C@H](N)[C@@H](O)[C@@H]1O`, the pKd was 6.89 on microRNA 21 [2], 6.87 at microRNA 21 [4] and 6.77 on microRNA 21 [7]. The Ratio in the assay with microRNA 21 [3] was found to be 1; in the assay on microRNA 21 [5], 1.3. Also, the pIC50 on microRNA 21 [8] is 5.51; against microRNA 21 [9], 5.90; at microRNA 21 [6], more than 5.30.
Take `C[C@H](NC(=O)[C@H](Cc1cn(C[C@H]2O[C@@H](O[C@@H]3[C@@H](O)[C@H](N)C[C@H](N)[C@H]3O[C@H]3O[C@H](CN)[C@@H](O)[C@H](O)[C@H]3N)[C@H](O)[C@@H]2O[C@H]2O[C@@H](CN)[C@@H](O)[C@H](O)[C@H]2N)nn1)NC(=O)CCC(=O)NCCn1ccc(=O)[nH]c1=O)C(N)=O`: the pKd on microRNA 21 [2] is 6.19; at microRNA 21 [4], 6.09; on microRNA 21 [7], 5.84. The Ratio in the assay on microRNA 21 [3] stood at 1.3; in the assay on microRNA 21 [5], 2.3.
Consider `CC(=O)Nc1nc(-c2cccc(NC(=O)CCC(=O)N[C@@H](Cc3cn(C[C@H]4O[C@@H](O[C@@H]5[C@@H](O)[C@H](N)C[C@H](N)[C@H]5O[C@H]5O[C@H](CN)[C@@H](O)[C@H](O)[C@H]5N)[C@H](O)[C@@H]4O[C@H]4O[C@@H](CN)[C@@H](O)[C@H](O)[C@H]4N)nn3)C(=O)N[C@@H](C)C(N)=O)c2)cs1`, for which the pKd on microRNA 21 [2] was 6.88; at microRNA 21 [4], 6.82; at microRNA 21 [7], 6.73. In addition, the Ratio in the assay with microRNA 21 [3] is 1.1; in the assay with microRNA 21 [5], 1.4.
Consider `CC(=O)Nc1nc(-c2cccc(NC(=O)CCC(=O)N[C@@H](Cc3cn(C[C@H]4O[C@@H](O[C@@H]5[C@@H](O)[C@H](N)C[C@H](N)[C@H]5O[C@H]5O[C@H](CN)[C@@H](O)[C@H](O)[C@H]5N)[C@H](O)[C@@H]4O[C@H]4O[C@@H](CN)[C@@H](O)[C@H](O)[C@H]4N)nn3)C(=O)N[C@@H](CCCCN)C(N)=O)c2)cs1`, for which, in the assay on microRNA 21 [1], the deltaG is -9.92 kcal/mol. In addition, the pKd was 7.29 on microRNA 21 [2], 7.29 on microRNA 21 [4] and 7.02 at microRNA 21 [7]. For the same molecule, the Ratio came to 1 with microRNA 21 [3] and 1.9 in the assay on microRNA 21 [5]. In addition, the pIC50 on microRNA 21 [6] is more than 5.30.
With `Cc1ccc(C(=O)Nc2nc(-c3cccc(NC(=O)CCC(=O)N[C@@H](Cc4cn(C[C@H]5O[C@@H](O[C@@H]6[C@@H](O)[C@H](N)C[C@H](N)[C@H]6O[C@H]6O[C@H](CN)[C@@H](O)[C@H](O)[C@H]6N)[C@H](O)[C@@H]5O[C@H]5O[C@@H](CN)[C@@H](O)[C@H](O)[C@H]5N)nn4)C(=O)N[C@@H](Cc4c[nH]cn4)C(N)=O)c3)cs2)cc1`, the pKd was 6.79 on microRNA 21 [2], 6.77 at microRNA 21 [4] and 6.56 at microRNA 21 [7]. Also, the figures for the Ratio in the assay with microRNA 21 [3] and in the assay on microRNA 21 [5] were 1 and 1.7, respectively. Moreover, the pIC50 at microRNA 21 [6] is more than 5.30.
For `NC[C@@H]1O[C@H](O[C@H]2[C@@H](O)[C@H](O[C@@H]3[C@@H](O)[C@H](N)C[C@H](N)[C@H]3O[C@H]3O[C@H](CN)[C@@H](O)[C@H](O)[C@H]3N)O[C@@H]2CO)[C@H](N)[C@@H](O)[C@@H]1O` [FRAMYCETIN], the pKd on microRNA 21 [2] was 5.86; on microRNA 21 [4], 5.85; on microRNA 21 [7], 5.71. Moreover, the Ratio is 1 with microRNA 21 [3] and 1.4 with microRNA 21 [5].

What is called pKd is the Kd on a negative log10 scale, so that one unit is a factor of ten. In general, pIC50 refers to the negative decadic logarithm of the IC50, by convention in mol/L.
